Laboratory results reported in ChEMBL document CHEMBL4837245, “Discovery of VU6028418: A Highly Selective and Orally Bioavailable M4 Muscarinic Acetylcholine Receptor Antagonist” (ACS Med Chem Lett, 2021).

Legend:
[1] = molecular target: T1, Muscarinic acetylcholine receptor M4 (Rattus norvegicus, UniProt P08485); assay: Displacement of [3H]NMS from rat muscarinic receptor M4 expressed in CHO cell membranes incubated for 3 hrs by radiometric scintillation counting analysis; parameters: species or system Cell membrane
T1 sequence (P08485 whole entry): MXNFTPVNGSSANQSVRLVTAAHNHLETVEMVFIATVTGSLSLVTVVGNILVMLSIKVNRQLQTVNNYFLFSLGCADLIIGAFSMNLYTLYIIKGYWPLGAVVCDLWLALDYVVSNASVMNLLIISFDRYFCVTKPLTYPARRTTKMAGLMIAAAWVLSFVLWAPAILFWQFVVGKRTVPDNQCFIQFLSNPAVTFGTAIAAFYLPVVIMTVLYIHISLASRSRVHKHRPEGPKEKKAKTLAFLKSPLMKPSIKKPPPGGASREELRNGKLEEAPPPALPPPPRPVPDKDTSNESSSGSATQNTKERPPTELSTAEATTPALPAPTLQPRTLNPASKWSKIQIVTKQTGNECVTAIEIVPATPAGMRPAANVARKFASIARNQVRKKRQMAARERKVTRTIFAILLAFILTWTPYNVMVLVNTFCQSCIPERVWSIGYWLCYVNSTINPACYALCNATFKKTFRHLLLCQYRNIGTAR

CYP3A4 [2] = molecular target: T2, CYP3A4 (Homo sapiens, UniProt P08684); assay: Inhibition of CYP3A4 in human liver microsomes using midazolam as substrate preincubated for 15 mins followed by NADPH addition and measured after 8 mins by LC-MS/MS analysis; format: ADME; details: human, liver microsomes, probe midazolam; time 23 min; read-out: INH
T2 sequence (P08684 whole entry): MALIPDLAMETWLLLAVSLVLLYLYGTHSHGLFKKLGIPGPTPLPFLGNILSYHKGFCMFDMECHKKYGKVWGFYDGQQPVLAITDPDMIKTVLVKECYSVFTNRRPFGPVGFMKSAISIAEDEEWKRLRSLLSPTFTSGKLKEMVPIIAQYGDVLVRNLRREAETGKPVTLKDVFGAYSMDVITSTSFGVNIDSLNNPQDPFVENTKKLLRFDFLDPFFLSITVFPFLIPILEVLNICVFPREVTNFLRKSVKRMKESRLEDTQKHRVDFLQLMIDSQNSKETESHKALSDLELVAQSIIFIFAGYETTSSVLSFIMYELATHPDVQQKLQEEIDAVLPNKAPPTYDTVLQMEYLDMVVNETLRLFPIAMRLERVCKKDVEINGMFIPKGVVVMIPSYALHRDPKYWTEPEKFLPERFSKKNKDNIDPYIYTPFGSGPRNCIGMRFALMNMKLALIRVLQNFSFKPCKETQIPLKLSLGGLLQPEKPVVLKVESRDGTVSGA
Summary of the method: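 Cocktail CYP450 inhibition assay run in human liver microsomes.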

[3] = Clearance in Sprague-Dawley rat plasma at 1.0 mg/kg, iv measured upto 24 hrs by LC-MS/MS analysis; format: ADME, organism-based
Summary of the method: (§1)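 Single iv and oral (suspension) dosing; iv/po doses 1/10 mg/kg in SD rat, 1/3 mg/kg in CD-1 mouse and beagle dog. Plasma PK parameters are means from two to three animals per species.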

[4] = Clearance in CD-1 mouse plasma at 1.0 mg/kg, iv measured upto 24 hrs by LC-MS/MS analysis; format: ADME, organism-based; summary of the method: as §1
[5] = Clearance in Beagle dog plasma at 1.0 mg/kg, iv measured upto 24 hrs by LC-MS/MS analysis; format: ADME, organism-based, Canis lupus familiaris; summary of the method: as §1
[6] = Cmax in Sprague-Dawley rat at 10 mg/kg, po measured upto 24 hrs by LC-MS/MS analysis; format: ADME, organism-based; parameters: route oral, dose 10 mg/kg, time <=24; details: in vivo; summary of the method: as §1
[7] = Tmax in CD-1 mouse at 3 mg/kg, po measured upto 24 hrs by LC-MS/MS analysis; format: ADME, organism-based; details: in vivo
Summary of the method: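 Pharmacokinetics in Sprague-Dawley rat, CD-1 mouse and beagle dog. Intravenous dose was 1 mg/kg in each species. Oral doses were given as a suspension: 10 mg/kg in rat, 3 mg/kg in mouse and dog. Each parameter is the mean of two to three animals.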

[8] = Ratio of drug concentration in brain to plasma of Sprague-Dawley rat at 1 mg/kg, iv; format: ADME, organism-based
Rattus norvegicus [9] = assay: Reversal of haloperidol-induced catalepsy in po dosed rat; format: functional, organism-based
Summary of the method: (§2)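 Rat haloperidol-induced catalepsy model with oral test dosing at 0.3, 1 and 3 mg/kg alongside vehicle-treated controls. Read-out is latency to withdraw, also expressed as % reversal of catalepsy. Groups compared by ANOVA.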

Cytochrome P450 2D6 = Cytochrome P450 2D6 (Homo sapiens, UniProt P10635); assay: Time dependent inhibition of CYP2D6 (unknown origin); format: ADME
Cytochrome P450 2D6, sequence (P10635 whole entry): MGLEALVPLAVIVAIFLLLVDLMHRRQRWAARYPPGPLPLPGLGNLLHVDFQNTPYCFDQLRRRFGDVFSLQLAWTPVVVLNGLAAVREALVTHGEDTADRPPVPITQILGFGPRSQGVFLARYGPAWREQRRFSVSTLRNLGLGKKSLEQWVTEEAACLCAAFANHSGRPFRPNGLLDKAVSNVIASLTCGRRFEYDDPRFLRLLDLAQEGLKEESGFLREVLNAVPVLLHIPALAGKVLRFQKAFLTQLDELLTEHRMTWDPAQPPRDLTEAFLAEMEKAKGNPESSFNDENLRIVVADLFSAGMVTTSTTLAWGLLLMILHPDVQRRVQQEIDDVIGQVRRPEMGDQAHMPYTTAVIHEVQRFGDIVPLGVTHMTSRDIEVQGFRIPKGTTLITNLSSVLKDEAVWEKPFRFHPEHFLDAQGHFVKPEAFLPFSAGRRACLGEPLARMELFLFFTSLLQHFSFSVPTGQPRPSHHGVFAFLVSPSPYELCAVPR

CYP2B6 = CYP2B6 (Homo sapiens, UniProt P20813); assay: Induction of CYP2B6 in human hepatocytes; format: ADME, cell-based, Hepatocyte
CYP2B6, sequence (P20813 whole entry): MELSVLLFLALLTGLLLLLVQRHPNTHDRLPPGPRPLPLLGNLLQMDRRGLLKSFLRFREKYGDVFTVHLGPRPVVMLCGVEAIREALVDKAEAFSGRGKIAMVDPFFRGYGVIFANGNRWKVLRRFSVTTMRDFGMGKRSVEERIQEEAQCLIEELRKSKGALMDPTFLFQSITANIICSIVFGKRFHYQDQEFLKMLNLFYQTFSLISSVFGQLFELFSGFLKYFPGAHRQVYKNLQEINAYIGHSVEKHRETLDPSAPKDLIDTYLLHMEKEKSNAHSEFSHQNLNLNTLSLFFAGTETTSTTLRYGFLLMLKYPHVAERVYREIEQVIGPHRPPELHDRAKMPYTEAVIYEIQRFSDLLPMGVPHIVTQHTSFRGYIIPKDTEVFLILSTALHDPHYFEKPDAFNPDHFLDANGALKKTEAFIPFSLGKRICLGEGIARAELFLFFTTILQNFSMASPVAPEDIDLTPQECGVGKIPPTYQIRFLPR

CYP3A4 [10] = molecular target: T2, CYP3A4; assay: Induction of CYP3A4 in human hepatocytes; format: ADME, cell-based, Hepatocyte
CYP1A2 = molecular target: T3, CYP1A2 (Homo sapiens, UniProt P05177); assay: Induction of CYP1A2 in human hepatocytes relative to control; format: ADME, cell-based, Hepatocyte
T3 sequence (P05177 whole entry): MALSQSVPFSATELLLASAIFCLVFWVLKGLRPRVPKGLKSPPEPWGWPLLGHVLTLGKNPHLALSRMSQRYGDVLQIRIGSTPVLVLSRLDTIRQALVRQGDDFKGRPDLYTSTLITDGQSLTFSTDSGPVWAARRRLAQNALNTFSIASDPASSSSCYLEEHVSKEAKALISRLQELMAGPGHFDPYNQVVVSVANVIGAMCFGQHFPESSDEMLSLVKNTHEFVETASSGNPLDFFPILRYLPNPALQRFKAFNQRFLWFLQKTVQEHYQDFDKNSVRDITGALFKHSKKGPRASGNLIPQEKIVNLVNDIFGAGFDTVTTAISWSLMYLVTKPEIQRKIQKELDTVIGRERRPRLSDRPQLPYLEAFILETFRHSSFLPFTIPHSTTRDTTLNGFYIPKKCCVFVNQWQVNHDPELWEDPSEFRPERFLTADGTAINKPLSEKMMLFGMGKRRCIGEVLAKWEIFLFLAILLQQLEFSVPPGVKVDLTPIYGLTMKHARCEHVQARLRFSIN

CYP3A4 [11] = molecular target: T2, CYP3A4; assay: Induction of CYP3A4 in human hepatocytes relative to control; format: ADME, cell-based, Hepatocyte
Rattus norvegicus [12] = assay: Effect on haloperidol-induced catalepsy in rat assessed as reduction in mean latency to withdraw at 1 mg/kg, po (reference value: 43.4 +/- 4.3 sec); format: functional; summary of the method: as §2
Rattus norvegicus [13] = assay: Effect on haloperidol-induced catalepsy in rat assessed as reduction in mean latency to withdraw at 3 mg/kg, po (reference value: 43.4 +/- 4.3 sec); format: functional; summary of the method: as §2
[14] = molecular target: T4, Sigma non-opioid intracellular receptor 1 (Homo sapiens, UniProt Q99720); assay: Inhibition of human sigma1 receptor at 10 uM relative to control
T4 sequence (Q99720 whole entry): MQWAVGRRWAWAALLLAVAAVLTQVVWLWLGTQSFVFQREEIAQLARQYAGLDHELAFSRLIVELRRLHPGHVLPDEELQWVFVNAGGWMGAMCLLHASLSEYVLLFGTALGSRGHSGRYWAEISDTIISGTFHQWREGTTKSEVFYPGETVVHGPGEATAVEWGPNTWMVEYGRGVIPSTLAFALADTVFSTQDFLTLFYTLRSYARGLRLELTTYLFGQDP

hERG = hERG (Homo sapiens, UniProt Q12809); assay: Inhibition of human ERG at 10 uM relative to control
hERG, sequence (Q12809 whole entry): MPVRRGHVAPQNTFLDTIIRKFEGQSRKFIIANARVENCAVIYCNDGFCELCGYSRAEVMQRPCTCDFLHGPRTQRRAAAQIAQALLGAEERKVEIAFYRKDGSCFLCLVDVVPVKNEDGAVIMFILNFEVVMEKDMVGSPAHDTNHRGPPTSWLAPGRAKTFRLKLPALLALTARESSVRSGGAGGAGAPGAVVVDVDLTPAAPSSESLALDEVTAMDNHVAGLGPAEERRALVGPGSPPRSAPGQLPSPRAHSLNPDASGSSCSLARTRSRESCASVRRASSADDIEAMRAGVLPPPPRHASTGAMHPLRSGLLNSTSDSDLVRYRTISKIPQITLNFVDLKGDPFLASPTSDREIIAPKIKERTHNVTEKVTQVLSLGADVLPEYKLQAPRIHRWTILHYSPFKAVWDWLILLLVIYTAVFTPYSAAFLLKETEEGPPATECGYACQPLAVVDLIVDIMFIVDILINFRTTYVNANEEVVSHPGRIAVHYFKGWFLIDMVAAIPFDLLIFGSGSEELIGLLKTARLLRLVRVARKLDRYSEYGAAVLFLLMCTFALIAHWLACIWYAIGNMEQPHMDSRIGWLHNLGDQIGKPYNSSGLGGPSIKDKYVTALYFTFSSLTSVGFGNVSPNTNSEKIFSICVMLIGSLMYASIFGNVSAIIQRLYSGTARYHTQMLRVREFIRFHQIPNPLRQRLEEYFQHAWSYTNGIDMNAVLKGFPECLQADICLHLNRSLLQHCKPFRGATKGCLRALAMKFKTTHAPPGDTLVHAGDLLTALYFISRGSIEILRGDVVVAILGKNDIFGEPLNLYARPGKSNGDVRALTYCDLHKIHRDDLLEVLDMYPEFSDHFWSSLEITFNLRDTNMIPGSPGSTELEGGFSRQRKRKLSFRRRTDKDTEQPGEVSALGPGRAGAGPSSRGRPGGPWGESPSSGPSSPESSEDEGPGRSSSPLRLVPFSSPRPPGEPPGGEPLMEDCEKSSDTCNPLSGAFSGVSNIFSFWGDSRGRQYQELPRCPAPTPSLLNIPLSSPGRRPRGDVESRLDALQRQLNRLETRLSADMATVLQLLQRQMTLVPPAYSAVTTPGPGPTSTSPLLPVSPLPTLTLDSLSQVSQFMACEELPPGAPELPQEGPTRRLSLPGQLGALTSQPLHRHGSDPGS

[15] = molecular target: T4, Sigma non-opioid intracellular receptor 1; assay: Inhibition of human sigma1 receptor by radioligand binding assay
[16] = molecular target: T5, Voltage-gated inwardly rectifying potassium channel KCNH2 (Homo sapiens, UniProt Q12809); assay: Inhibition of human ERG by patch clamp assay
T5 sequence (Q12809 whole entry): as above

[17] = molecular target: T5, Voltage-gated inwardly rectifying potassium channel KCNH2; assay: Inhibition of human ERG tail current by electrophysiological assay relative to control
Summary of the method: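 HEK cells, whole-cell electrophysiology. hERG tail current recorded at −40 mV after a depolarizing step to +30 mV; n = 3.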

Question: What does the source list for `Fc1cc(F)c(F)c(-c2ccc(N[C@H]3C[C@@H]4CN(CC5CCOCC5)C[C@@H]4C3)nn2)c1`?
Answer: IC50 [1]: 145 nM; IC50 at 8 min (CYP3A4 [2]): > 30000 nM; clearance [3]: 6.1 mL/min/kg; clearance [4]: 17 mL/min/kg; clearance [5]: 43 mL/min/kg; Cmax [6]: 17000 ng/mL; Tmax [7]: 6.67 h; Kp [8]: 6.4; Activity (Rattus norvegicus [9]): Dose-Dependent Effect; IC50 (Cytochrome P450 2D6): > 100000 nM; EC50 (CYP2B6): 1900 nM; EC50 (CYP3A4 [10]): 1900 nM; Emax (CYP1A2): 2.1%; Emax (CYP3A4 [11]): 2.1%; Activity (Rattus norvegicus [12]): 21.3 s; Activity (Rattus norvegicus [13]): 15.1 s; inhibition [14]: 101%; inhibition at 10 µM (hERG): 61%; Ki [15]: 16.9 nM; IC50 [16]: 431 nM; inhibition (INH) [17]: 94%
